Laboratory results as given in ChEMBL document CHEMBL4513216, “Probing the Open Global Health Chemical Diversity Library for Multistage-Active Starting Points for Next-Generation Antimalarials” (ACS Infect Dis, 2020).

Assay: Toxicity liver stage against HepG2, at 10uM
Format: cell-based
Design: test concentration 10 uM, cell line HepG2-A16-CD81EGFP
Settings: human, HepG2-A16-CD81EGFP cells; read-out: INHIBITION
Outline: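 Uninfected HepG2-A16-CD81EGFP cells, 3 × 10^3 per well, 1536-well, plated on prespotted compound at 10 μM final, parasite-free screening media added to match infected plates; puromycin 10 μM positive, DMSO 0.5% negative; run in parallel with 48 h PbLuc assay at 37 °C, 5% CO2; viability by CellTiter-Glo luminescence, normalized to controls.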

Structure (SMILES) | cytotoxicity at 10 µM
CC(C)CC(NC(=O)OC(C)(C)C)C(N)=O (configuration not stated) | 3.29%
CC(=O)N1CCOC[C@H](OCC(=O)N(C)C)C1 | -1.13%
CN1CCN(CC[C@@H]2CC[C@H](O)[C@@H](C(=O)Nc3ccccc3)O2)CC1 | -7.1%
CC1=Nc2c(c(=O)[nH]n2C2CCCC2)C(c2cccnc2)S1 (configuration not stated) | -0.955%
Cn1cnc(S(=O)(=O)NCC2CCN(C(=O)Oc3ccccc3)CC2)c1 | -11.1%
CC(=O)N1CC2C[C@]2(NC(=O)c2ccco2)C1 (some centres not stated) | -2.36%
CS(=O)(=O)N1CC2(CCN(C(=O)c3csnn3)CC2)c2ccccc21 | 7.88%
O=C1C[C@H]2[C@@H](CCN2C(=O)c2cscn2)N1Cc1cccnc1 | -0.184%
CN(C)C[C@@H]1C[C@@H]2CN(C(=O)Cc3cccs3)CC[C@@H]2N1C | 0.375%
CCOCC(=O)N1CCC[C@]2(C[C@@H](OCc3ccncc3)CO2)C1 | 14.5%
CCCc1noc(C2CCN(C(=O)C3CCCO3)CC2)n1 (configuration not stated) | 0.12%
O=C1CCC(c2nc(C3CCN(C(=O)C4CC4)CC3)no2)N1 (configuration not stated) | -1.7%
Cn1cccc1C(=O)N1CCCC1c1ccc(CN2CCOCC2)cn1 (configuration not stated) | 1.43%
O=S1(=O)NC(c2ccnc(N3CCOCC3)n2)=Nc2ccccc21 | 10.8%
COCCCNc1ncc(-c2cccc(F)c2)c(-c2nccn2C)n1 | 8.97%
O=C(Cn1cnc2cc3c(cc21)OCCCO3)NC1CCCCC1 | 5.68%
CCn1ncc(C(=O)NCCc2nc(-c3ccc(C)cc3)n[nH]2)c1C | 8%
COc1cccc(CNCc2cccnc2)c1 | -1.13%
Cc1ccccc1CN(C)C(=O)CCc1nc(-c2nnc[nH]2)no1 | -42.1%
COc1ccc2nc(C3CC3)cc(C(=O)NCC(=O)N(C)C)c2c1 | -3.41%
COC(=O)c1cccc(C(=O)N(C)Cc2ccsc2)c1 | 10.7%

Structure (SMILES) | cytotoxicity at 10 µM
Cc1nc(-c2ccncc2)nc(N(C)CCc2ccncc2)c1C | 11.6%
O=C(Cn1cccn1)NCC1CCCN(Cc2ccccc2)C1 (configuration not stated) | -16.2%
CC(C)Cn1cc(NC(=O)NC(C)(C)c2nccs2)cn1 | 7.44%
CC(C)CCC(=O)N1CCN(C(C)c2nnc(CC(C)C)o2)CC1 (configuration not stated) | -8.82%
CN(CC(O)C(F)(F)F)C(=O)Nc1cccc(Cn2cccn2)c1 (configuration not stated) | 5.79%
O=C(NCCc1coc(-c2ccc(F)cc2)n1)NCC1CCOC1 (configuration not stated) | -1.94%
CCOc1ccc(C(=O)NCc2ccnc(N3CCN(C)CC3)c2)cn1 | 0.935%
N#Cc1ccc(NCCS(=O)(=O)N2CCc3ccccc32)nc1 | -8.69%
O=C(Nc1nnc(C(F)F)s1)NC(CCO)c1cccs1 (configuration not stated) | -3.44%
CC(=O)Nc1nc(CN2CCCC2Cn2cccn2)cs1 (configuration not stated) | -14.4%
CCCc1n[nH]c(C2CN(C(=O)c3cc(C4CC4)on3)CCO2)n1 (configuration not stated) | 0.471%
CS(=O)(=O)CCn1ccc(NC(=O)CCc2cccc(F)c2)n1 | -7.37%
N#CC1(NC(=O)COC(=O)Cn2cccn2)CCCC1 | 8.89%
CCC(C)NC(=O)c1cc(S(N)(=O)=O)c(Br)s1 (configuration not stated) | -4.38%
CC(C)(C)NS(=O)(=O)c1ccccc1CNCc1cccc(O)c1 | -7.43%
CCOC1CCCN(C(=O)c2[nH]nc(C3CC3)c2Br)C1 (configuration not stated) | -5.4%
CC(C(=O)N(C)C1CCCCC1)S(=O)(=O)Cc1csc(-c2cccs2)n1 (configuration not stated) | -4.27%
CC1CN(C)CCN1C(=O)Nc1nc(-c2ccco2)cs1 (configuration not stated) | -5.02%
CCC1CN(C)c2ccccc2CN1C(=O)Nc1ccc(C)cc1 (configuration not stated) | 4.01%
Cc1nsc(N2CCCN(C(=O)c3ccc4[nH]ccc4c3)CC2)n1 | 0.997%
CC(Cn1cccn1)NS(=O)(=O)Cc1ccc(F)cc1 (configuration not stated) | 7.28%

Structure (SMILES) | cytotoxicity at 10 µM
NC(=O)C1(CNC(=O)CCc2ccc(Cl)s2)CCOCC1 | 9.09%
CC(NC(=O)N(C)Cc1ccncc1)c1nncn1C (configuration not stated) | 2.57%
Cc1cccc(S(=O)(=O)N2Cc3nccn3CC(CN(C)C)C2)c1 (configuration not stated) | -105%
COCCN1C[C@@H]2CN(c3cnccn3)C[C@@H]2C1=O | -104%
CCCOC1CCCN(c2ccnc(C(=O)NCc3ccco3)c2)C1 (configuration not stated) | 5.58%
Cc1ccc(Oc2ncccc2CNC2CCSCC2)cn1 | -8.22%
Cc1[nH]nc(CCC(=O)NCC2COc3ccccc3C2)c1C (configuration not stated) | -43.4%
O=C(c1ccoc1)N1CCc2ncnc(NCc3ccccn3)c2CC1 | 0.224%
CN(CCCc1nccn1C)c1nccc(-c2cc(C(=O)O)ccn2)n1 | -4.9%
CCn1c(C)nnc1SCCNc1cc(N2CCOCC2)ncn1 | 0.801%
COc1ccccc1OC1CN(C(=O)C(c2ccc(F)cc2)N(C)C)C1 (configuration not stated) | 1.42%
CN(C)C(=O)N1CCN(Cc2ccc3occc3c2)[C@H]2CS(=O)(=O)C[C@H]21 | -4.37%
Cc1n[nH]c(C)c1CN1CCC(c2cc(C(C)C)n[nH]2)CC1 | -6.88%
O=C1NC2(CCN(C(=O)c3ccc(Cl)cc3)CC2)CC1c1ccccc1 (configuration not stated) | -12.2%
O=C(COCc1ccccc1)N1CCN(c2ccc(Cl)cn2)CC1 | -5.98%
COc1ncc(-c2ccc(NC(C)=O)cc2)c(OC)n1 | -8.64%
Cc1cc(CN2CCN(C(=O)NCc3cccs3)CC2)on1 | -1.68%
CC1CN(CCOc2ccccc2C#N)CCN1Cc1nccn1C (configuration not stated) | -10.8%
COc1cc(C(=O)N(Cc2cnn(C)c2)C(C)C)ccc1C | -3.14%
CNc1nc(CNC(=O)Nc2cccc(C(C)OC)c2)cs1 (configuration not stated) | -13.3%
Cc1cc(CN2CCN(C(=O)NC(C)c3ccc(C)o3)CC2)on1 (configuration not stated) | -8.72%

Structure (SMILES) | cytotoxicity at 10 µM
Clc1cccc(OCCCN2CCOC(Cn3cncn3)C2)c1 (configuration not stated) | -3.78%
COCc1nc(CN2CCOC(CNc3cccnn3)C2)cs1 (configuration not stated) | -4.71%
CCc1nc(CN(C)C2CCN(CCn3cccn3)C2)no1 (configuration not stated) | -2.21%
CN1CCN(C(=O)c2cnn(-c3ccccc3Cl)c2)CC1 | -5.51%
COCCc1noc(CN(C)C(=O)c2cccc(N3CCCC3=O)c2)n1 | -9.91%
Cc1nc(CN2CCOC(c3nc(C(C)C)n[nH]3)C2)oc1C (configuration not stated) | -7.98%
Cc1csc(N2CCN(C(=O)CCNc3ncccn3)CC2)n1 | -10.1%
Cc1ccc(CN2CCc3ncnc(-c4cccnc4)c3CC2)o1 | 1.06%
Cc1ccc(CN2CCOC3(COCCN(Cc4ccncc4)C3)C2)o1 (configuration not stated) | -109%
CN(C)C[C@@H]1C[C@@H]2CN(c3ncc(F)cn3)CC[C@@H]2N1C | 4.53%
CCCN1CCC2(C1)c1ccccc1S(=O)(=O)N2C (configuration not stated) | 9.04%
Cn1ccnc1C(=O)N1CCC2(CCN2CC2CC2)C1 (configuration not stated) | 11.8%
COc1nn(C)c2c1CCCN(C(=O)c1cccc3cccnc13)C2 | -104%
CN1CCCn2c(nc(CNC(=O)c3nccn3C)cc2=O)C1 | 4.68%
O=C(Cc1cccc(F)c1)N1CCc2ncnc(NC3CC3)c2CC1 | -98.5%
CN1CC2(CCN(Cc3ccoc3)CC2)COc2ccccc2S1(=O)=O | -1.48%
COCC(=O)NCC1CCC(c2nnc(-c3ccncc3)o2)CC1 (configuration not stated) | -3.49%
CC(C)=CCN1C[C@@H]2CC[C@H]1CN(C(=O)CSc1ccncc1)C2 | -0.591%
CNc1ccccc1C(=O)N(C)CCc1ccccc1 | -1.76%
